# Measured values pooled from the literature.
# Lines come from different studies, so protocols differ.
# Target: Serine/threonine-protein kinase Nek1 (NEK1, Homo sapiens, UniProt Q96PY6)
# Sequence (Q96PY6 1-1258, as in one of the studies): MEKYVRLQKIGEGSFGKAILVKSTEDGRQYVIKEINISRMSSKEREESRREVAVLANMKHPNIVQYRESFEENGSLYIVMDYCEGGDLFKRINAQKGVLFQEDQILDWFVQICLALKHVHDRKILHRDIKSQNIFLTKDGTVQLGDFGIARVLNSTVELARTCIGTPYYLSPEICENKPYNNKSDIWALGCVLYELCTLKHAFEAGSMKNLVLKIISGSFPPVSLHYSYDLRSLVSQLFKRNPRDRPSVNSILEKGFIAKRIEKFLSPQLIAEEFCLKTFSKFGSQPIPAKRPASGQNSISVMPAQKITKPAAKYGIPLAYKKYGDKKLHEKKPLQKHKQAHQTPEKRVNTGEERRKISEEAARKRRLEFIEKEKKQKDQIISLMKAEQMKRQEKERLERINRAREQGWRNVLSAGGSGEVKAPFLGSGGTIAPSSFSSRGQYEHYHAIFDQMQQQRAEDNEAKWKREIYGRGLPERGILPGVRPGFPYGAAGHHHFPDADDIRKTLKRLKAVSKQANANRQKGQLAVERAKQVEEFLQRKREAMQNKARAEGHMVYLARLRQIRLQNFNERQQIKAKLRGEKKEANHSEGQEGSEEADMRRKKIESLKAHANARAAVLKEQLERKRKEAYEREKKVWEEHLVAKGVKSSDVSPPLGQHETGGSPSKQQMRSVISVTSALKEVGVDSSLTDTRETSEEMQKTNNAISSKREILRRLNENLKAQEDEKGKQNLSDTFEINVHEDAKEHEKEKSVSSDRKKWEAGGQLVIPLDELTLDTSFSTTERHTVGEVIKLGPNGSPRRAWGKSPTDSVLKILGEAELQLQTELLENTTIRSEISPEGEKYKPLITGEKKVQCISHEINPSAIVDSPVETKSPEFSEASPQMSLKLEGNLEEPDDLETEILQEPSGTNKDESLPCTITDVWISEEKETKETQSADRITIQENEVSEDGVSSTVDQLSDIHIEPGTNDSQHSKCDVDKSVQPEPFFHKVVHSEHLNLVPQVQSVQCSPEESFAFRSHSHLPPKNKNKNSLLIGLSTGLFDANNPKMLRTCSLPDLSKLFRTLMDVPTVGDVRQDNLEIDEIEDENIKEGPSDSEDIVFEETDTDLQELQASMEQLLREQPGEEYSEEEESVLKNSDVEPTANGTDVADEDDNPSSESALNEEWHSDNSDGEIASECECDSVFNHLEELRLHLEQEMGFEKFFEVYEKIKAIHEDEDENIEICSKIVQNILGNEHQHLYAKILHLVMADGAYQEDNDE
Compound,effect on,action,technique,cells,concentration,endpoint,value
Cn1cnc(Br)c1C1=CN(c2ncnc3[nH]cnc23)CCS1,enzyme activity,inhibitor,radiometric,,50 nM,inhibition,33.1%
N#CCCc1ccc2c(c1)-c1[nH]c3ccc([N+](=O)[O-])cc3c1CC(=O)N2,cell-free assay,,,,0.5 µM,remaining signal,132%
CS(=O)(=O)c1cc(C2(NC(=O)c3cncc4c3cnn4-c3ccc(F)cc3)CC2)ccn1,cell-free assay,,competition with immobilised ligand,,1 µM,remaining binding,45%
CC/C(=N\NC(=O)NCc1cccc(O)c1)c1ccc(O)c(C)c1O,enzyme activity,inhibitor,,,0.1 µM,inhibition,-6%
CC(=O)N1CCC(c2ccc(C(=O)NC3=NCCN3)cc2C(F)(F)F)CC1,cell-free assay,,competition with immobilised ligand,,1 µM,remaining binding,100%
CCN1CCN(Cc2ccc(NC(=O)c3ccc(C)c(/C=C/c4cnc5[nH]ccc5c4OC)c3)cc2C(F)(F)F)CC1,target engagement in cells,inhibitor,chemoproteomics,A-375,5 µM,inhibition,-11.6%
CC(C)(O)[C@H]1CC[C@H](Nc2ccc3ncc(-c4cccc(C(F)(F)F)c4)n3n2)CC1,enzyme activity,inhibitor,,,1 µM,remaining activity,48.3%
c1cnn2ncc(-c3ccnc(N4CCC45COC5)n3)c2c1,binding,,,,1 µM,remaining binding,100%
O=C(Nc1cnn(-c2csc(C(=O)NC3COC3)c2)c1)Nc1ccccc1Cl,enzyme activity,inhibitor,,,5 µM,remaining activity,112%
CC(C)(C)c1nc(-c2cccc(NS(=O)(=O)c3c(F)cccc3F)c2F)c(-c2ccnc(N)n2)s1,enzyme activity,inhibitor,radiometric,,1 µM,remaining activity,63%
Cc1c(NC(=O)c2cc(C(N)=O)nc3cc(F)ccc23)c(C(F)(F)F)nn1Cc1ccc(C(C)(C)C)cc1,cell-free assay,,competition with immobilised ligand,,1 µM,remaining binding,97%
O=C1NC(=O)c2cc(Nc3ccc(F)cc3)c(Nc3ccc(F)cc3)cc21,cell-free assay,,,,0.5 µM,remaining signal,88%
CN1CC(Oc2cnc(C#N)cc2-c2ccn3nc(NC(=O)C4CC4)cc3c2)C1,enzyme activity,inhibitor,,,1 µM,inhibition,8%
CNc1cc(Oc2cc(C(=O)Nc3cc(N4CCN(C)CC4)cc(C(F)(F)F)c3)ccc2C)ncn1,target engagement in cells,inhibitor,chemoproteomics,Huh-7,1 µM,inhibition,-12.5%
CCCS(=O)(=O)Nc1ccc(F)c(C(=O)c2c[nH]c3ncc(-c4ccc(Cl)cc4)cc23)c1F,enzyme activity,inhibitor,,,1 µM,inhibition,< 20%
COc1cc2ncnc(Nc3ccc(Oc4ccccc4)cc3C)c2cc1OC,enzyme activity,inhibitor,,,1 µM,inhibition,-2%
C[C@H](c1ccc(F)cc1)N(Cc1cccc(C(=O)O)c1)C(=O)c1cnc2ccccc2c1,cell-free assay,,competition with immobilised ligand,,1 µM,remaining binding,100%
O=C1Nc2ccc(Cl)cc2C1=Cc1cc(Cl)c(O)c(Cl)c1,cell-free assay,,,,0.5 µM,remaining signal,81.5%
C[C@@H](c1cccc(C#N)c1)n1cc(Cl)cc(C(N)=O)c1=N,cell-free assay,,competition with immobilised ligand,,1 µM,remaining binding,100%
Cc1ccc(C(=O)Nc2ccc(CN3CCN(C)CC3)c(C(F)(F)F)c2)cc1C#Cc1cnc2cccnn12,enzyme activity,inhibitor,,,23.5 nM,remaining activity,98%
Nc1c(C(=O)NCc2ccc(C(=O)NCCCC3CCCCC3)cc2)cnn1-c1ccccc1,cell-free assay,,competition with immobilised ligand,,0.1 µM,remaining binding,84%
CCCCNc1ncc2c(-c3ccc(F)cc3)nn(C[C@H]3CC[C@H](N)CC3)c2n1,target engagement in cells,inhibitor,chemoproteomics,,20 mM,inhibition,-3.7%
